Data from ChEMBL document CHEMBL3871264, “Design of a novel thiophene inhibitor of 15-lipoxygenase-1 with both anti-inflammatory and neuroprotective properties” (Eur J Med Chem, 2016).
Active and inactive are the calls of the source. The rule behind the calls is not given here.

Legend:
[1] = biological target: T1, Polyunsaturated fatty acid lipoxygenase ALOX15 (Homo sapiens, UniProt P16050); experiment: Inhibition of human 15-LOX-1 assessed as reduction in conversion of linoleic acid to 13(S)-HpODE incubated for 10 mins followed by linoleic acid addition by UV-absorbance analysis
T1 sequence (P16050 whole entry): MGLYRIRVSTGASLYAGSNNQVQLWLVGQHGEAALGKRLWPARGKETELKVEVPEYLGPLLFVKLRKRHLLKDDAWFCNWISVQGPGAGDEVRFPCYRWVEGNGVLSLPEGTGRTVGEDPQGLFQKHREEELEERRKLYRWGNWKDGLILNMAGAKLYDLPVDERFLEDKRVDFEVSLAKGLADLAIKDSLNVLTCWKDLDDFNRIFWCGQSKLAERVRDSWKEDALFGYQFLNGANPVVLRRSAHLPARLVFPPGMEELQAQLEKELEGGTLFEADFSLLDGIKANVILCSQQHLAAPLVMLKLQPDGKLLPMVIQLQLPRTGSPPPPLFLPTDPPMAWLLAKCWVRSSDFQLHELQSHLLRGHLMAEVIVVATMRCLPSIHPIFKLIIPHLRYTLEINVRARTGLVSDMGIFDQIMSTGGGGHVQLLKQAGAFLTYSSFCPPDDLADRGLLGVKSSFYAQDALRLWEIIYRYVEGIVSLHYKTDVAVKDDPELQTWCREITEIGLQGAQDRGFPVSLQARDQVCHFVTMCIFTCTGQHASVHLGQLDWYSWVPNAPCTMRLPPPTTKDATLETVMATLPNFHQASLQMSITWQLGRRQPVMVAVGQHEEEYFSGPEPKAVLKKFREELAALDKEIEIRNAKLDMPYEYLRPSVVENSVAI

[2] = biological target: T1, Polyunsaturated fatty acid lipoxygenase ALOX15; experiment: Competitive inhibition of human 15-LOX-1 assessed as reduction in conversion of linoleic acid to 13(S)-HpODE incubated for 10 mins followed by linoleic acid addition by Lineweaver-Burk plot analysis
[3] = species on record: Mus musculus; experiment: Toxicity in C57bl/6 mouse precision-cut lung slices assessed as decrease in tissue viability up to 50 uM after 20 hrs in presence of linoleic acid by lactate dehydrogenase release assay; type: organism-based; details: in vivo
Procedure, shortened: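 Mouse lung slices were cultured with inhibitor and 10 μM linoleic acid for 20 h at 37 °C. LDH released into the medium was measured by automated analyzer.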

[4] = biological target: T2, Polyunsaturated fatty acid lipoxygenase ALOX15 (Mus musculus) (UniProt P39654); experiment: Inhibition of 15-LOX-1 in C57bl/6 mouse precision-cut lung slices assessed as reduction in LPS-stimulated IL-6 mRNA expression level at 50 uM incubated for 20 hrs followed by LPS stimulation for 4 hrs in presence of linoleic acid by RT-qPCR analysis
T2 sequence (whole entry): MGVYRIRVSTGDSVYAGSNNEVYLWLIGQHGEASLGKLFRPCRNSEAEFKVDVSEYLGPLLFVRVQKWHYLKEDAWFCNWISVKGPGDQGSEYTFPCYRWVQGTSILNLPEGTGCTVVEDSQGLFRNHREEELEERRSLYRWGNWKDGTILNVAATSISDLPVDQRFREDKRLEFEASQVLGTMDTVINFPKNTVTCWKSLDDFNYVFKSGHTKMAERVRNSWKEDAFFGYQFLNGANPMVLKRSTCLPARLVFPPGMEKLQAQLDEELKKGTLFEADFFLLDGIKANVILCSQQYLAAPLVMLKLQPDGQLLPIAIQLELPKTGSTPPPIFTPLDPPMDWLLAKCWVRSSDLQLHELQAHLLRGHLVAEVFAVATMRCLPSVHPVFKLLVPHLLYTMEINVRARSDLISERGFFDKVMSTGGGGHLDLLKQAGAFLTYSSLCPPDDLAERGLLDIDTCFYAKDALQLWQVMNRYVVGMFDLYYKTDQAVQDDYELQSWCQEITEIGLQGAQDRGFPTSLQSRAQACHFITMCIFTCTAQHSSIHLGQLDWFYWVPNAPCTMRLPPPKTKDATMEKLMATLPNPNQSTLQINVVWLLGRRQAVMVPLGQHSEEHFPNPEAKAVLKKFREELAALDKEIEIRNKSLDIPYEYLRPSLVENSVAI
Procedure, shortened: (§1)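 Lung slices, 250 μm, were cut from agarose-filled lungs of male C57bl/6 mice aged 8-10 weeks and cultured at 37 °C in 5% CO2 in supplemented DMEM, 3 slices per well. Inhibitor was given for 20 h with 10 μM linoleic acid. For the last 4 h, 10 ng/ml LPS plus 10 ng/ml IFNγ were added. Read-out was RT-qPCR (10 ng cDNA, GAPDH assay included), in duplicate or triplicate wells, as fold change versus LPS/linoleic acid control, with 4-6 independent experiments.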

[5] = biological target: T2, Polyunsaturated fatty acid lipoxygenase ALOX15 (Mus musculus); experiment: Inhibition of 15-LOX-1 in C57bl/6 mouse precision-cut lung slices assessed as reduction in LPS-stimulated IL-12b mRNA expression level at 50 uM incubated for 20 hrs followed by LPS stimulation for 4 hrs in presence of linoleic acid by RT-qPCR analysis; procedure, shortened: as §1
[6] = biological target: T2, Polyunsaturated fatty acid lipoxygenase ALOX15 (Mus musculus); experiment: Inhibition of 15-LOX-1 in mouse HT22 cells assessed as inhibition of glutamate-induced superoxide production in mitochondria at 10 uM incubated for 14 to 16 hrs by mitoSOX staining based FACS analysis; details: HT-22
Procedure, shortened: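 HT-22 cells were seeded at 5x10^4 per well and incubated overnight. They were then given 4 mM glutamate with or without 10 µM inhibitor or 1 µM PD146176 for 14-16 h. Cells were stained with MitoSOX at 2.5 µM final for 30 min at 37 °C, and fluorescence intensity was measured by flow cytometry (488 nm excitation). At least 3 experiments were run, each in triplicate.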

[7] = biological target: T2, Polyunsaturated fatty acid lipoxygenase ALOX15 (Mus musculus); experiment: Inhibition of 15-LOX-1 in mouse HT22 cells assessed as protection against glutamate-induced cell impedance at 5 to 10 uM cotreated with glutamate measured for 16 to 20 hrs by real time cell viability assay; type: cell-based; details: HT-22
Procedure, shortened: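 HT-22 cells were seeded at 8x10^3 per well, incubated overnight, then given 4 mM glutamate. Inhibitor was either co-applied (1-20 µM; PD146176 at 1 µM) or added at 10 µM 2, 4, 6 or 8 h after glutamate. Impedance was recorded in real time for 16-20 h, with cell index normalized just before glutamate addition.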

[8] = biological target: T2, Polyunsaturated fatty acid lipoxygenase ALOX15 (Mus musculus); experiment: Inhibition of 15-LOX-1 in C57bl/6 mouse precision-cut lung slices assessed as reduction in LPS-stimulated IL-6 mRNA expression level at 5 uM incubated for 20 hrs followed by LPS stimulation for 4 hrs in presence of linoleic acid by RT-qPCR analysis; procedure, shortened: as §1
[9] = biological target: T2, Polyunsaturated fatty acid lipoxygenase ALOX15 (Mus musculus); experiment: Inhibition of 15-LOX-1 in mouse HT22 cells assessed as protection against glutamate-induced cell death by measuring increase in cell viability at 10 uM incubated up to 8 hrs following glutamate challenge by MTT assay; type: cell-based; details: HT-22
Procedure, shortened: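 HT-22 cells were seeded at 8x10^3 per well and incubated overnight. They were challenged with 4 mM glutamate in DMEM/10% FCS. Inhibitor was given either with glutamate (1-20 µM; PD146176 at 1 µM) or added at 5 or 10 µM 2, 4, 6 or 8 h after glutamate. After 14-16 h, MTT was added at 0.5 mg/mL for 1 h at 37 °C. Formazan was dissolved in DMSO and read at 570 nm minus 630 nm background, expressed relative to control. Three experiments were run with 6-8 replicates each.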

IC50 [1]: 12.4 µM | Ki [2]: 3.3 µM | inhibition [4]: 50% | inhibition [5]: 50% | inhibition [6]: Active | inhibition [8]: Active
Compound: CCCCNC(=O)c1cc(-c2ccccc2)sc1N
Activity [3]: Non-Toxic | inhibition [7]: Active | inhibition [9]: Active
